{"source": "ChEMBL document CHEMBL3351306", "about": "“Physicochemical property-driven optimization of diarylaniline compounds as potent HIV-1 non-nucleoside reverse transcriptase inhibitors” (Bioorg Med Chem Lett, 2014)", "key": {"[1]": {"system": "Human immunodeficiency virus 1", "test": "Antiviral activity against wild type HIV1 3B infected in human MT2 cells assessed as inhibition of viral replication", "type": "functional, organism-based", "details": "Human immunodeficiency virus 1, 3B"}, "[2]": {"system": "MT2", "test": "Cytotoxicity against human MT2 cells assessed as cell viability", "type": "cell-based", "summary_of_the_method": "(§1)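 Run in MT-2 cells, at least in triplicate, reported as mean ± SD; the paired antiviral measurement used wild-type HIV-1 IIIB replication in MT-2 cells.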"}, "[3]": {"test": "Selectivity index, ratio of CC50 for human MT2 cells to EC50 for wild type HIV1 3B", "type": "toxicity, cell-based", "details": "read-out: Selectivity Index", "summary_of_the_method": "as §1"}, "[4]": {"system": "Human immunodeficiency virus 1", "test": "Fold resistance, ratio of EC50 for HIV1 A17 expressing K103N/Y181C mutant infected in human MT2 cells to EC50 for wild-type HIV1 3B infected in human MT2 cells", "type": "functional"}, "[5]": {"test": "Aqueous solubility of the compound at pH 2 by HPLC analysis", "type": "physicochemical", "details": "buffer", "summary_of_the_method": "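Solubility in aqueous buffer at pH 2.0, chosen to mimic stomach conditions; dissolved compound quantified by HPLC.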"}, "[6]": {"test": "Aqueous solubility of the compound at pH 7.4 by HPLC analysis", "type": "physicochemical", "details": "buffer", "summary_of_the_method": "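Solubility in aqueous buffer at pH 7.4, chosen to mimic plasma conditions; dissolved compound quantified by HPLC.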"}, "[7]": {"test": "Lipophilicity, log P of the compound by HPLC analysis", "type": "physicochemical", "summary_of_the_method": "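Log P determined experimentally by HPLC at pH 7.4.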"}, "[8]": {"system": "Human immunodeficiency virus 1", "test": "Antiviral activity against drug-resistant HIV1 A17 expressing K103N/Y181C mutant infected in human MT2 cells assessed as inhibition of viral replication", "details": "Human immunodeficiency virus 1, A17, MT2"}}}
{"smiles": "CC(=O)OCc1cc(N)c(Nc2ccc(C#N)cc2)cc1Oc1c(C)cc(/C=C/C#N)cc1C", "values": [{"measurement": "EC50", "setting": "[1]", "result": 0.82, "unit": "nM"}, {"measurement": "CC50", "setting": "[2]", "result": 96300, "unit": "nM"}, {"measurement": "selectivity ratio", "setting": "[3]", "result": 117000}, {"measurement": "Ratio EC50", "setting": "[4]", "result": 44.5}, {"measurement": "solubility", "setting": "[5]", "result": 1.87, "unit": "µg/mL"}, {"measurement": "solubility", "setting": "[6]", "result": 0.49, "unit": "µg/mL"}, {"measurement": "logP", "setting": "[7]", "result": 4.48}, {"measurement": "EC50", "setting": "[8]", "result": 36.5, "unit": "nM"}]}
{"smiles": "Cc1cc(C#N)cc(C)c1Oc1cc(Nc2ccc(C#N)cc2)c(N)cc1COC(C)C", "values": [{"measurement": "EC50", "setting": "[1]", "result": 14, "unit": "nM"}, {"measurement": "CC50", "setting": "[2]", "result": 89400, "unit": "nM"}, {"measurement": "selectivity ratio", "setting": "[3]", "result": 6390}, {"measurement": "Ratio EC50", "setting": "[4]", "result": 22.5}, {"measurement": "EC50", "setting": "[8]", "result": 315, "unit": "nM"}]}
{"smiles": "Cc1cc(/C=C/C#N)cc(C)c1Nc1ccnc(Nc2ccc(C#N)cc2)n1", "note": "[RILPIVIRINE]", "values": [{"measurement": "CC50", "setting": "[2]", "result": 90700, "unit": "nM"}, {"measurement": "logP", "setting": "[7]; read-out: logP", "result": "> 5"}]}
{"smiles": "Cc1cc(C#N)cc(C)c1Oc1cc(Nc2ccc(C#N)cc2)c(N)cc1CNCCCO", "values": [{"measurement": "EC50", "setting": "[1]", "result": 6.1, "unit": "nM"}, {"measurement": "CC50", "setting": "[2]", "result": 15100, "unit": "nM"}, {"measurement": "selectivity ratio", "setting": "[3]", "result": 2480}, {"measurement": "Ratio EC50", "setting": "[4]", "result": ">328"}, {"measurement": "solubility", "setting": "[5]", "result": 290, "unit": "µg/mL"}, {"measurement": "solubility", "setting": "[6]", "result": 236, "unit": "µg/mL"}, {"measurement": "logP", "setting": "[7]", "result": 1.81}, {"measurement": "EC50", "setting": "[8]", "result": "> 2000", "unit": "nM"}]}
{"smiles": "CC(=O)OCc1cc(N)c(Nc2ccc(C#N)cc2)cc1Oc1c(C)cc(C#N)cc1C", "values": [{"measurement": "EC50", "setting": "[1]", "result": 1.06, "unit": "nM"}, {"measurement": "CC50", "setting": "[2]", "result": 113000, "unit": "nM"}, {"measurement": "selectivity ratio", "setting": "[3]", "result": 107000}, {"measurement": "Ratio EC50", "setting": "[4]", "result": 353}, {"measurement": "solubility", "setting": "[5]", "result": 16.7, "unit": "µg/mL"}, {"measurement": "solubility", "setting": "[6]", "result": 0.2, "unit": "µg/mL"}, {"measurement": "logP", "setting": "[7]", "result": 4.4}, {"measurement": "EC50", "setting": "[8]", "result": 374, "unit": "nM"}]}
{"smiles": "CNCc1cc(N)c(Nc2ccc(C#N)cc2)cc1Oc1c(C)cc(C#N)cc1C", "values": [{"measurement": "EC50", "setting": "[1]", "result": 9.94, "unit": "nM"}, {"measurement": "CC50", "setting": "[2]", "result": 12700, "unit": "nM"}, {"measurement": "selectivity ratio", "setting": "[3]", "result": 1280}, {"measurement": "Ratio EC50", "setting": "[4]", "result": 11.6}, {"measurement": "solubility", "setting": "[5]", "result": 263, "unit": "µg/mL"}, {"measurement": "solubility", "setting": "[6]", "result": 159, "unit": "µg/mL"}, {"measurement": "logP", "setting": "[7]", "result": 1.86}, {"measurement": "EC50", "setting": "[8]", "result": 115, "unit": "nM"}]}
{"smiles": "Cc1cc(C#N)cc(C)c1Oc1cc(Nc2ccc(C#N)cc2)c(N)cc1CN1CCN(C)CC1", "values": [{"measurement": "EC50", "setting": "[1]", "result": 170, "unit": "nM"}, {"measurement": "CC50", "setting": "[2]", "result": 96900, "unit": "nM"}, {"measurement": "selectivity ratio", "setting": "[3]", "result": 570}, {"measurement": "Ratio EC50", "setting": "[4]", "result": ">11.8"}, {"measurement": "EC50", "setting": "[8]", "result": "> 2000", "unit": "nM"}]}
{"smiles": "Cc1cc(C#N)cc(C)c1Oc1cc(Nc2ccc(C#N)cc2)c(N)cc1CO", "values": [{"measurement": "EC50", "setting": "[1]", "result": 1.07, "unit": "nM"}, {"measurement": "CC50", "setting": "[2]", "result": 122000, "unit": "nM"}, {"measurement": "selectivity ratio", "setting": "[3]", "result": 114000}, {"measurement": "Ratio EC50", "setting": "[4]", "result": 30.9}, {"measurement": "solubility", "setting": "[5]", "result": 9.12, "unit": "µg/mL"}, {"measurement": "solubility", "setting": "[6]", "result": 0.86, "unit": "µg/mL"}, {"measurement": "logP", "setting": "[7]", "result": 3.57}, {"measurement": "EC50", "setting": "[8]", "result": 33.1, "unit": "nM"}]}
{"smiles": "COCc1cc(N)c(Nc2ccc(C#N)cc2)cc1Oc1c(C)cc(CCC#N)cc1C", "values": [{"measurement": "EC50", "setting": "[1]", "result": 3.25, "unit": "nM"}, {"measurement": "selectivity ratio", "setting": "[3]", "result": "> 61500"}, {"measurement": "Ratio EC50", "setting": "[4]", "result": 0.91}, {"measurement": "solubility", "setting": "[5]", "result": 1.82, "unit": "µg/mL"}, {"measurement": "solubility", "setting": "[6]", "result": 0.66, "unit": "µg/mL"}, {"measurement": "logP", "setting": "[7]", "result": 3.25}, {"measurement": "EC50", "setting": "[8]", "result": 2.95, "unit": "nM"}]}
{"smiles": "COCc1cc(N)c(Nc2ccc(C#N)cc2)cc1Oc1c(C)cc(C#N)cc1C", "values": [{"measurement": "EC50", "setting": "[1]", "result": 3.54, "unit": "nM"}, {"measurement": "CC50", "setting": "[2]", "result": 146000, "unit": "nM"}, {"measurement": "selectivity ratio", "setting": "[3]", "result": 41200}, {"measurement": "Ratio EC50", "setting": "[4]", "result": 84.2}, {"measurement": "solubility", "setting": "[5]", "result": 3.75, "unit": "µg/mL"}, {"measurement": "solubility", "setting": "[6]", "result": 0.07, "unit": "µg/mL"}, {"measurement": "logP", "setting": "[7]", "result": 3.84}, {"measurement": "EC50", "setting": "[8]", "result": 298, "unit": "nM"}]}
{"smiles": "CC(=O)OCc1cc(N)c(Nc2ccc(C#N)cc2)cc1Oc1c(C)cc(CCC#N)cc1C", "values": [{"measurement": "EC50", "setting": "[1]", "result": 0.96, "unit": "nM"}, {"measurement": "CC50", "setting": "[2]", "result": 44800, "unit": "nM"}, {"measurement": "selectivity ratio", "setting": "[3]", "result": 46700}, {"measurement": "Ratio EC50", "setting": "[4]", "result": 5.1}, {"measurement": "solubility", "setting": "[5]", "result": 2.63, "unit": "µg/mL"}, {"measurement": "solubility", "setting": "[6]", "result": 1.86, "unit": "µg/mL"}, {"measurement": "logP", "setting": "[7]", "result": 2.84}, {"measurement": "EC50", "setting": "[8]", "result": 4.92, "unit": "nM"}]}
{"smiles": "Cc1cc(C#N)cc(C)c1Oc1cc(Nc2ccc(C#N)cc2)c(N)cc1CNC1CC1", "values": [{"measurement": "EC50", "setting": "[1]", "result": 10.6, "unit": "nM"}, {"measurement": "CC50", "setting": "[2]", "result": 12100, "unit": "nM"}, {"measurement": "selectivity ratio", "setting": "[3]", "result": 1140}, {"measurement": "Ratio EC50", "setting": "[4]", "result": 12.3}, {"measurement": "solubility", "setting": "[5]", "result": 286, "unit": "µg/mL"}, {"measurement": "solubility", "setting": "[6]", "result": 13, "unit": "µg/mL"}, {"measurement": "logP", "setting": "[7]", "result": 3.84}, {"measurement": "EC50", "setting": "[8]", "result": 130, "unit": "nM"}]}
{"smiles": "COCc1cc(N)c(Nc2ccc(C#N)cc2)cc1Oc1c(C)cc(/C=C/C#N)cc1C", "values": [{"measurement": "EC50", "setting": "[1]", "result": 5.74, "unit": "nM"}, {"measurement": "CC50", "setting": "[2]", "result": 50300, "unit": "nM"}, {"measurement": "selectivity ratio", "setting": "[3]", "result": 8760}, {"measurement": "Ratio EC50", "setting": "[4]", "result": 2.6}, {"measurement": "solubility", "setting": "[5]", "result": 1.7, "unit": "µg/mL"}, {"measurement": "solubility", "setting": "[6]", "result": 0.11, "unit": "µg/mL"}, {"measurement": "logP", "setting": "[7]", "result": 4.13}, {"measurement": "EC50", "setting": "[8]", "result": 14.7, "unit": "nM"}]}
